Assay results reported in ChEMBL document CHEMBL2440064, “Synthesis and biological evaluation of 2-amino-5-aryl-3-benzylthiopyridine scaffold based potent c-Met inhibitors” (Bioorg Med Chem, 2013).
Active and inactive are the calls of the source. No cut-off for these calls is given here.

How the values were obtained:
[1] = molecular target: T1, Hepatocyte growth factor receptor (Homo sapiens, UniProt P08581); test: Inhibition of c-Met (unknown origin) using poly (Glu, Tyr) 4:1 as substrate after 60 mins by ELISA
T1 sequence (P08581 whole entry): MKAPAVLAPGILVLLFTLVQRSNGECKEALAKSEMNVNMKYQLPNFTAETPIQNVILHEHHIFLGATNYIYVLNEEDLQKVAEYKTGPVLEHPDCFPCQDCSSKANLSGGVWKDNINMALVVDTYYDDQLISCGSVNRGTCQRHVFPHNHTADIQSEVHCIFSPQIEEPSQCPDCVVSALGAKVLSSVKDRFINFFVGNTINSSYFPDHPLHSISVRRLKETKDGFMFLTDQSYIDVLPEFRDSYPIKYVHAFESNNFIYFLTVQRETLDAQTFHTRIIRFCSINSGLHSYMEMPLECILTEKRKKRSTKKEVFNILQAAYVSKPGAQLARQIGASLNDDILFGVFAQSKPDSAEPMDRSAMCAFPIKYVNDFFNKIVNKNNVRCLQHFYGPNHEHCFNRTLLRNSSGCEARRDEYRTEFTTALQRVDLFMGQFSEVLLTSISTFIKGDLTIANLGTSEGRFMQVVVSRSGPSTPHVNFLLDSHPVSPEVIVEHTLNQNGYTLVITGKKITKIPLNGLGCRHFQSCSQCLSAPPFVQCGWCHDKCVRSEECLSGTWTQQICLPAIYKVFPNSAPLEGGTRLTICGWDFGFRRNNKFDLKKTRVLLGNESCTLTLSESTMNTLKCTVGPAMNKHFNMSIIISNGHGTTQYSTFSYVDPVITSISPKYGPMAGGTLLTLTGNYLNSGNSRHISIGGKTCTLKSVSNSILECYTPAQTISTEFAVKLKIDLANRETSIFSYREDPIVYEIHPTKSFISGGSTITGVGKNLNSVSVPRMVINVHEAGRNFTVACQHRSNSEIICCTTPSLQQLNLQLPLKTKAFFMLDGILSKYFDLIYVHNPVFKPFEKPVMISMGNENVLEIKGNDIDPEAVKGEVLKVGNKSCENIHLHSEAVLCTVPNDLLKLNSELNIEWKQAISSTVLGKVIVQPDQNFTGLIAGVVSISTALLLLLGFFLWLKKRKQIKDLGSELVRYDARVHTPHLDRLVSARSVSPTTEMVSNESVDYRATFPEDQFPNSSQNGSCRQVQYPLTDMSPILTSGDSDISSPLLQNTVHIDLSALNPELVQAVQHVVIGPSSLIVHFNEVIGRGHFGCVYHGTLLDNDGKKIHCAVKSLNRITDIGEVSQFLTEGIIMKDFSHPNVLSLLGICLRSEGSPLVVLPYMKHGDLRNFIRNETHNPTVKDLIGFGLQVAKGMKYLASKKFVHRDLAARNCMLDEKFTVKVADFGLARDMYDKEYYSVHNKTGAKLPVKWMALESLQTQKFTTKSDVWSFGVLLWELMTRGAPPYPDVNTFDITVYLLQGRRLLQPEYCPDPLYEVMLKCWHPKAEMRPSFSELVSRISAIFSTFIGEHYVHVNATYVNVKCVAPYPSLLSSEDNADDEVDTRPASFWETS

[2] = molecular target: T1, Hepatocyte growth factor receptor; test: Inhibition of c-Met in gefitinib-resistant human HCC827 cells assessed as inhibition of p44/42 phosphorylation at 0.5 uM after 2 hrs by Western blotting analysis; format: cell-based
Outline: (§1)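 Cells grown to exponential phase, treated with compound 2 h at 37°C, lysed in 1× SDS sample buffer, resolved on 10% SDS-PAGE and transferred to nitrocellulose for immunoblotting.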

[3] = molecular target: T1, Hepatocyte growth factor receptor; test: Inhibition of c-Met phosphorylation in gefitinib-resistant human HCC827 cells at 0.5 uM after 2 hrs by Western blotting analysis; format: cell-based; outline: as §1
[4] = molecular target: T1, Hepatocyte growth factor receptor; test: Inhibition of c-Met in gefitinib-resistant human HCC827 cells assessed as inhibition of AKT phosphorylation at 0.5 uM after 2 hrs by Western blotting analysis; format: cell-based; outline: as §1
[5] = molecular target: T1, Hepatocyte growth factor receptor; test: Inhibition of c-Met (unknown origin) using poly (Glu, Tyr) 4:1 as substrate at 10 uM after 60 mins by ELISA
Outline: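 ELISA on wells precoated with 20 µg/mL poly(Glu,Tyr)4:1. Purified kinase with 10 µmol/L ATP in 50 mM HEPES pH 7.4, 50 mM MgCl₂, 0.5 mM MnCl₂, 0.2 mM Na₃VO₄, 1 mM DTT; 1% DMSO vehicle. 60 min at 37°C. Phosphotyrosine detected with PY99 antibody, then HRP anti-mouse IgG and o-phenylenediamine/H₂O₂, A490. Inhibition = [1−(A490/A490 control)]×100%; IC50 from curves.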

HCT-116 = test: Antiproliferative activity against human HCT116 cells after 72 hrs; conditions: HCT-116, 72 h
SK-MEL-28 = test: Antiproliferative activity against human SK-MEL-28 cells after 72 hrs; conditions: SK-MEL-28, 72 h
SK-OV-3 = test: Antiproliferative activity against human SKOV3 cells after 72 hrs; conditions: SK-OV-3, 72 h
MCF7 = test: Antiproliferative activity against human MCF7 cells after 72 hrs; conditions: MCF7, 72 h
MDA-MB-231 = test: Antiproliferative activity against human MDA-MB-231 cells after 72 hrs; conditions: MDA-MB-231, 72 h
NCI-H441 = test: Antiproliferative activity against human NCI-H441 cells after 72 hrs; conditions: NCI-H441, 72 h
NCI-H661 = test: Antiproliferative activity against human NCI-H661 cells after 72 hrs; conditions: NCI-H661, 72 h
[6] = Antiproliferative activity against human EBC1 cells after 72 hrs; conditions: EBC-1, 72 h
SNU-5 = test: Antiproliferative activity against human SNU5 cells after 72 hrs; conditions: SNU-5, 72 h
MKN-45 = test: Antiproliferative activity against human MKN45 cells after 72 hrs; conditions: MKN-45, 72 h
NIH3T3 = test: Antitumor activity against mouse NIH/3T3 cells expressing TPR/Met allografted in mouse assessed as tumor growth inhibition at 50 mg/kg, po qd administered for 2 weeks measured twice per week relative to vehicle-treated control; format: functional; conditions: NIH3T3, 336 h, read-out: TGI
Outline: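 Tumor fragments (1 mm³) implanted s.c. in right flank of nude mice by trocar. Randomized at 100–150 mm³ tumor volume. Dosed orally 7 days/week for 2 weeks; vehicle controls. Calipers twice weekly; TV = length×width²/2. Inhibition = 100%×{1−[(T day14−T day0)/(C day14−C day0)]}. n = 6/group, Student's t-test.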

With `C[C@H](Sc1cc(-c2cnn(C3CCNCC3)c2)cnc1N)c1c(Cl)ccc(F)c1Cl` the IC50 [1] was 0.171 µM.
For `CC(Sc1cc(-c2cnn(C3CCNCC3)c2)cnc1N)c1c(Cl)ccc(F)c1Cl` (racemic), the IC50 [1] was 0.0164 µM.
For `COc1cc2ncnc(Nc3ccc(F)c(Cl)c3)c2cc1OCCCN1CCOCC1`, the inhibition [2] was “inactive”, the inhibition [3] was “Active” and the inhibition [4] was “inactive”.
`CC(NS(=O)(=O)c1cc(-c2cnn(C3CCNCC3)c2)cnc1N)c1c(Cl)ccc(F)c1Cl` (configuration not stated) showed an IC50 [5] of over 10 µM.
Compound `C[C@@H](Oc1cc(-c2cnn(C3CCNCC3)c2)cnc1N)c1c(Cl)ccc(F)c1Cl` [CRIZOTINIB] has an IC50 (HCT-116) of 14.8 µM, an IC50 (SK-MEL-28) of 11 µM and an IC50 (SK-OV-3) of 12.8 µM. The IC50 (MCF7) was 9.58 µM, the IC50 (MDA-MB-231) was 10.8 µM and the IC50 (NCI-H441) was 17.2 µM. For the same compound, the IC50 (NCI-H661) was 11.5 µM, the IC50 [6] was 0.023 µM and the IC50 (SNU-5) was 0.016 µM. For the same compound, the IC50 (MKN-45) was 0.013 µM and the inhibition in vivo at 50 mg/kg (NIH3T3) was 82.4%.
